Measured values taken from ChEMBL document CHEMBL4610011, “Bilobalide and PC12 cells: A structure activity relationship study” (Bioorg Med Chem, 2020).
Active and inactive are the calls of the source. The calls are words filed in the database; no cut-off is given here.

Tests used:
PC-12 [1] = assay: Induction of neurite outgrowth in rat PC12 cells at 0.26 ug/ml incubated for 24 hrs by microscopic analysis; assay type: functional, cell-based
Outline: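 PC12 cells (2,000/well, collagen I) were treated for 24 h in DMEM with 1% FBS, 1% horse serum and 10 ng/mL NGF containing substance, then cultured 24 h in the same medium without Aβ. Cells were imaged by microscopy before the viability read-out. Cells with neurites equal to, twice, or more than twice the cell length were counted.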

PC-12 [2] = assay: Neuroprotective activity against amyloid beta (1 to 40 residues)-induced toxicity in rat PC12 cells at 0.26 ug/mL pretreated for 24 hrs followed by 1 uM amyloid beta (1 to 40 residues) challenge and measured after 24 hrs by WST-8 assay
PC-12 [3] = assay: Induction of cell proliferation in rat PC12 cells assessed as increase in cell viability at 0.26 ug/ml after 24 hrs in presence of 10 ng/ml NGF by WST-8 assay; assay type: functional, cell-based
Outline: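 PC12 cells were seeded at 2,000 cells/well on type I collagen and grown 24 h in DMEM with 10% FBS and 10% horse serum at 37 °C, 5% CO₂. They were then given 24 h in DMEM with 1% FBS, 1% horse serum and 10 ng/mL NGF plus substance, followed by 24 h without Aβ. Viability was read by 10% WST-8 for 1–2 h at A450, relative to 0.004% DMSO vehicle.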

Row | SMILES | Activity (PC-12 [1]) | Activity (PC-12 [2]) | Activity (PC-12 [3])
1 | CC(C)(C)[C@@]12C[C@@H]3OC(=O)C[C@]3(C(=O)O1)[C@@]21[C@H](OC(=O)c2ccc(Br)cc2)OC(=O)[C@@H]1OC(=O)c1ccc(Br)cc1 | Active | Active | 
2 | CC(C)(C)C1=C(C=O)[C@](CC(=O)OCc2ccccc2)(C(=O)OCc2ccccc2)C=C1 | Active | Active | 
3 | CC(=O)O[C@@H]1OC(=O)[C@H](OC(C)=O)[C@]12[C@@]13CC(=O)O[C@H]1C[C@]2(C(C)(C)C)OC3=O | Active | Active | Active
4 | CC(C)(C)[C@]1(O)C[C@@H]2OC(O)C[C@]2(CO)[C@@]12COC[C@@H]2O (stereo partly drawn) | inactive | inactive | Active
5 | CC(C)(C)[C@]1(O)C[C@@H]2OC(=O)C[C@@]23C(=O)O[C@@H]2OC(=O)[C@H](O)[C@]213 | Active | Active | Active
